Data reported in ChEMBL document CHEMBL4732122, “Pleiotropic prodrugs: Design of a dual butyrylcholinesterase inhibitor and 5-HT receptor antagonist with therapeutic interest in Alzheimer's disease” (Eur J Med Chem, 2021).
pIC50, pKi: −log10 of the molar value. “And” between values parts separate entries of the source, which are not always exact repeats. Identical values can stand only once. The source made the active and inactive calls. The rule behind the calls is not given here.

What was measured:
[1] = target: T1, 5-hydroxytryptamine receptor 6 (Homo sapiens, UniProt P50406); test: Antagonist activity at human 5HT6 receptor expressed in COS-7 cells assessed as inhibition of 5HT-induced cAMP accumulation preincubated for 7 mins followed by 5-HT addition and measured after 10 mins by HTRF assay relative to control; type: functional, cell-based; parameters: scale not given: the % may be the effect or the level left; details: COS7, filed as antagonist
How it was run: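 COS-7 cells grown in DMEM with 10% dialyzed FCS, transiently transfected by electroporation with HA-tagged 5-HT6R plasmid, seeded. 24 h later, ligands added at 37 °C for 7 min. Then 5-HT (5.10^-7 M final) plus RO-20-1724 (0.1 mM final) added for 10 min at 37 °C. Cells lysed in 0.1% Triton X-100 and cAMP read by HTRF. Log IC50 is mean ± SEM of three experiments.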

[2] = target: T1, 5-hydroxytryptamine receptor 6; test: Displacement of [3H]-LSD from human 5HT6 receptor expressed in HEK293 cell membrane at 10^-5 M measured after 60 mins relative to control; type: cell membranes; details: dose 10.0 µM
Acetylcholinesterase [3] = target: T2, Acetylcholinesterase (Homo sapiens, UniProt P22303); test: Inhibition of human erythrocyte AChE at 10^-6 M using acetylthiocholine iodide as substrate peincubated for 5 mins followed by substrate addition by DTNB-reagent based Ellman's method relative to control; details: dose 1.0 µM
How it was run: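 Human erythrocyte AChE diluted in 20 mM HEPES pH 8 with 0.1% Triton X-100 (0.05 U final). Preincubated 5 min at 25 °C with compound and 0.3 mM DTNB in phosphate buffer pH 7.4. Reaction started with 1 mM acetylthiocholine iodide.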

[4] = target: T1, 5-hydroxytryptamine receptor 6; test: Displacement of [3H]-LSD from human 5HT6 receptor expressed in HEK293 cell membrane at 10^-6 M measured after 60 mins relative to control; type: cell membranes; details: dose 1.0 µM
How it was run: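 Membranes of HEK-293 cells transiently expressing human 5-HT6R (4 µg protein) incubated in duplicate for 60 min at 37 °C with 2.5 nM [3H]-LSD and drug at 10^-6 or 10^-8 M. Buffer was 25 mM Tris-HCl pH 7.4 with 0.5 mM EDTA. Filtered on GF/C and washed with ice-cold Tris buffer. Non-specific binding defined with 100 µM serotonin.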

Homo sapiens = species on record: Homo sapiens; test: Selectivity index, ratio of IC50 for human BuChE to IC50 for human erythrocyte AChE
Mus musculus [5] = test: Reversal of scopolamine-induced working memory deficit in NMRI mouse assessed as increase in spontaneous alteration at 10 mg/kg, ip measured after 30 mins by Y-maze test; type: functional, organism-based
How it was run: (§1)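 Compound 10 mg/kg ip in 0.9% NaCl given 30 min before test. Scopolamine 0.5 mg/kg or MK801 0.1 mg/kg given sc 20 min before test to induce the deficit. Mouse placed in a three-arm Y maze for a 5 min session; arm-entry sequence recorded by an observer to score spontaneous alternation. n = 9 per group.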

Mus musculus [6] = test: Reversal of MK801-induced working memory deficit in NMRI mouse assessed as increase in spontaneous alteration at 10 mg/kg, ip measured after 30 mins by Y-maze test; type: functional, organism-based; how it was run: as §1
Cholinesterase [7] = target: T3, Cholinesterase (Homo sapiens, UniProt P06276); test: Inhibition of human BuChE at 10^-5 M using butyrylthiocholine iodide as substrate peincubated for 5 mins followed by substrate addition by DTNB-reagent based Ellman's method relative to control; details: dose 10.0 µM
[8] = target: Cholinesterase (Equus caballus) (UniProt P81908); test: Mixed type inhibition of equine BuchE at 10 to 500 nM using varying levels of butyrylthiocholine iodide as substrate by Lineweaver-Burk plot analysis; details: dose 10-500 nM
How it was run: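 Ellman method with equine BuChE. Butyrylthiocholine iodide varied from 0.1 to 1 mM, inhibitor at 10, 50, 100 and 500 nM. Double-reciprocal plots of 1/velocity versus 1/[substrate] used to assign the inhibition mode.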

Acetylcholinesterase [9] = target: T2, Acetylcholinesterase; test: Inhibition of human erythrocyte AChE using acetylthiocholine iodide as substrate peincubated for 5 mins followed by substrate addition by DTNB-reagent based Ellman's method
Cholinesterase [10] = target: T3, Cholinesterase; test: Inhibition of human BuChE using butyrylthiocholine iodide as substrate peincubated for 5 mins followed by substrate addition by DTNB-reagent based Ellman's method
[11] = target: T1, 5-hydroxytryptamine receptor 6; test: Displacement of [3H]-LSD from human 5HT6 receptor expressed in HEK293 cell membrane measured after 60 mins; type: cell membranes
[12] = Toxicity of compound in ip dosed NMRI mouse assessed as mortality after 24 hrs; type: organism-based; details: in vivo
How it was run: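 Mice in groups of four given 1, 10 or 100 mg/kg ip in 0.9% NaCl. Behavioral and neurological signs scored by standardized observation at 30 min, 3 h and 24 h. Approximate LD50 from mortality at 24 h. Amphetamine 2 mg/kg and chlorpromazine 10 mg/kg served as references.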

[13] = target: T1, 5-hydroxytryptamine receptor 6; test: Antagonist activity at human 5HT6 receptor expressed in COS-7 cells assessed as inhibition of 5HT-induced cAMP accumulation preincubated for 7 mins followed by 5-HT addition and measured after 10 mins by HTRF assay; type: functional, cell-based, COS7
How it was run: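 COS-7 cells grown in DMEM with 10% dialyzed FCS, transiently transfected by electroporation with HA-tagged 5-HT6R plasmid, seeded. 24 h later, ligands added at 37 °C for 7 min. Cells lysed in 0.1% Triton X-100 and cAMP read by HTRF. Log IC50 is mean ± SEM of three experiments.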

[14] = Effect on spontaneous locomotory activity in NMRI mouse at 1 to 10 mg/kg, ip measured for 30 mins; type: ADME, organism-based; details: in vivo, 0.5 h, dose 1-10 mg/kg
How it was run: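 Mice dosed ip at 1, 3 or 10 mg/kg in 0.9% NaCl, 30 min before test; chlorpromazine 3 mg/kg as depressive reference. Locomotion counted as infrared beam breaks in individual cages of an actimeter over 30 min. n = 8 per group; analyzed by ANOVA.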

[15] = Stability of compound in PBS buffer at pH 7.4 assessed as equine BuChE mediated decarbamoylation of compound at 5 uM incubated for 24 hrs by HPLC-LC/MS analysis; type: physicochemical; details: pH 7.4, 24 h
How it was run: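 Compound (5 µM) incubated in PBS pH 7.4 at 25 °C with 250 U/mL BuChE, or without enzyme as control. After incubation, extracted with ethyl acetate, evaporated and taken up in acetonitrile. Analyzed by C18 reversed-phase HPLC (water/acetonitrile with 0.1% formic acid, detection 280 nm) and LC-MS.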

T2 sequence (P22303 whole entry): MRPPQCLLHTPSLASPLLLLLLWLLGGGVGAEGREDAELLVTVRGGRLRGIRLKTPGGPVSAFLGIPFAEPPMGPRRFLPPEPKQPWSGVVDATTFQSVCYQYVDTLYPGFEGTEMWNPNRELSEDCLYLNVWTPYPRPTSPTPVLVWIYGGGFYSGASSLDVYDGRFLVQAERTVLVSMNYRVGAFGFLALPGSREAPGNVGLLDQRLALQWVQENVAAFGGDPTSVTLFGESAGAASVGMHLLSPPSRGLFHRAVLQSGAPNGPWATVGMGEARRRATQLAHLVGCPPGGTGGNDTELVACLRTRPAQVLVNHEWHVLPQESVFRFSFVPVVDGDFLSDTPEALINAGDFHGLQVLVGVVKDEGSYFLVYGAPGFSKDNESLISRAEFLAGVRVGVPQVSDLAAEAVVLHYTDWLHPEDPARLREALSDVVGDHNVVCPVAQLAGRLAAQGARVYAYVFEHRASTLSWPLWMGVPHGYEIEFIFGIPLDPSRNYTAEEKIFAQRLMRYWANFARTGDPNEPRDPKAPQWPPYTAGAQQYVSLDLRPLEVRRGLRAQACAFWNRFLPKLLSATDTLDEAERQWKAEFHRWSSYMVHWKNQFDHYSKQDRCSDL
T3 sequence (P06276 whole entry): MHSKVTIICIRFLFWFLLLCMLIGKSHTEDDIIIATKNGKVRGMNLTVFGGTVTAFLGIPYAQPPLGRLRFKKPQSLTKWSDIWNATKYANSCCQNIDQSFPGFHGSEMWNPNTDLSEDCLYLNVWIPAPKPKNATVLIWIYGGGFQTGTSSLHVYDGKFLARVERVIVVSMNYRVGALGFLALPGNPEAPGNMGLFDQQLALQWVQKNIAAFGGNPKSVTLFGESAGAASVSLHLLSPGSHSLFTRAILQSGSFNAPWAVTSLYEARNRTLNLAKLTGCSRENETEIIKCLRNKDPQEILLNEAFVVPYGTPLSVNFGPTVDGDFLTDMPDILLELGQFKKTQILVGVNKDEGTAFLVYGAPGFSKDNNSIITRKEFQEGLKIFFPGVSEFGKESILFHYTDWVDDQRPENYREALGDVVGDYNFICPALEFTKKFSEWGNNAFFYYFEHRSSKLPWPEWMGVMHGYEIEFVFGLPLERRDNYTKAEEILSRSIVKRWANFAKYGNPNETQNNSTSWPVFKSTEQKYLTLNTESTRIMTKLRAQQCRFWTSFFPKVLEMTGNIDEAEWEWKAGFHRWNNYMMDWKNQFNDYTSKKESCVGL
T1 sequence (P50406 whole entry): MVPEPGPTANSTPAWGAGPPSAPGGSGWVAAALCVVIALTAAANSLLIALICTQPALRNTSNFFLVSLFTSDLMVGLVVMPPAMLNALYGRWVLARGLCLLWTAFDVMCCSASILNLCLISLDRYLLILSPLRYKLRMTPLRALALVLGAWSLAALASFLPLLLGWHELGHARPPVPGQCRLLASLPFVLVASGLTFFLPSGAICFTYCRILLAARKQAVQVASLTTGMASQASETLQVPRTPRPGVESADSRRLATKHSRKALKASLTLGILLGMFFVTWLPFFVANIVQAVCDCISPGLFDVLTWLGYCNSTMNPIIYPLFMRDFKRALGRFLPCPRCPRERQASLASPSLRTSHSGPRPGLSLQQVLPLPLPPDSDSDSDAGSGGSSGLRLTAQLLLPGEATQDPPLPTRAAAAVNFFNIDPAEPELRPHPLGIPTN
Sequence of Cholinesterase (Equus caballus) (P81908 whole entry): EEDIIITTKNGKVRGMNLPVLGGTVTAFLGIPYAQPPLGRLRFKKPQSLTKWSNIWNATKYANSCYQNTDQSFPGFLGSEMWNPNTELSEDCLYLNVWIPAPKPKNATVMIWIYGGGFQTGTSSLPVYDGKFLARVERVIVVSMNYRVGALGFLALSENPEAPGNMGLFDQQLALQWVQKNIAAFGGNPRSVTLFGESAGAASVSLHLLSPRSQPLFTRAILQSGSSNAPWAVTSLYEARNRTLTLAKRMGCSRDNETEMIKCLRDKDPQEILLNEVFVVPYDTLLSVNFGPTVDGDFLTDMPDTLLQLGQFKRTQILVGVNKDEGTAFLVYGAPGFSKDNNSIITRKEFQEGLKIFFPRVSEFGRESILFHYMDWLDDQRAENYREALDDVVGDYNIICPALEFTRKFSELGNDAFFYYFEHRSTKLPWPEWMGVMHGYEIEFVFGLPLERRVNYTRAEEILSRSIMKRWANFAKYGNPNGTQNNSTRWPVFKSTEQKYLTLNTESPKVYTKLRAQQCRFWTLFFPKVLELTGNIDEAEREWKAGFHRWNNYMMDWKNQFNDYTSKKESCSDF

Compound: Fc1ccc2c(CCNCc3cccc(OCC(F)(F)C(F)F)c3)c[nH]c2c1
- Activity [1]: 101%
- inhibition ([2]; filed as antagonist): 88%
- inhibition (Acetylcholinesterase [3]): 6%
- inhibition ([4]; filed as antagonist): 106%

Compound: CCN(C)C(=O)Oc1cccc(CNCCc2c[nH]c3cc(F)ccc23)c1 [listing 1 of 2 here]
- Ratio IC50 (Homo sapiens): 0.06 and 0.05
- Activity (Mus musculus [5]): Active
- inhibition [2]: 24% and 32%
- inhibition (Acetylcholinesterase [3]): 9% and 5%
- Activity (Mus musculus [6]): inactive
- inhibition [4]: 37%
- inhibition ([4]; filed as antagonist): 53%
- inhibition (Cholinesterase [7]): 93% and 97%
- inhibition [8]: Active

Compound: CCN(C)C(=O)Oc1cccc(CNCCc2c[nH]c3cc(F)ccc23)c1 [listing 2 of 2 here]
- pIC50 (Acetylcholinesterase [9]): 4.78
- pIC50 (Cholinesterase [10]): 6.03

Compound: C[C@]12N[C@H](Cc3ccccc31)c1ccccc12 [DIZOCILPINE]
- pIC50 (Cholinesterase [10]): 4.80

Compound: Oc1cccc(CNCCc2c[nH]c3cc(F)ccc23)c1 [listing 1 of 2 here]
- Activity (Mus musculus [5]): inactive
- Activity [1]: 87.2%
- inhibition [2]: 33%
- inhibition ([2]; filed as antagonist): 48%
- inhibition (Acetylcholinesterase [3]): 8% and 2%
- Activity (Mus musculus [6]): Active
- inhibition ([4]; filed as antagonist): 104% and 85%
- inhibition (Cholinesterase [7]): 11% and 8%

Compound: Oc1cccc(CNCCc2c[nH]c3cc(F)ccc23)c1 [listing 2 of 2 here]
- pKi [11]: 7.94

Compound: Fc1ccc2c(CCNCc3cccc(OCc4ccccc4)c3)c[nH]c2c1
- inhibition [2]: 14%
- inhibition (Acetylcholinesterase [3]): 4%
- inhibition ([4]; filed as antagonist): 103%
- inhibition (Cholinesterase [7]): 2%

Compound: O=C(O)/C=C/C(=O)O.Oc1cccc(CNCCc2c[nH]c3cc(F)ccc23)c1
- LD50 at 24 h [12]: > 100 mg/kg
- pIC50 [13]: 5.70
- Activity [14]: Non-Toxic
- pKi [11]: 8.37

Compound: CCN(C)C(=O)Oc1cccc(CNCCc2c[nH]c3cc(F)ccc23)c1.O=C(O)/C=C/C(=O)O
- pIC50 (Acetylcholinesterase [9]): 4.76
- LD50 at 24 h [12]: > 100 mg/kg
- Activity [14]: Non-Toxic
- pIC50 (Cholinesterase [10]): 6.08
- Drug metabolism [15]: Metabolite_Detected
